CHO parental Ca: counter-screen: ATP calcium response change in parental CHO cells; hit rate 0.63% among 330,000; parental CHO-K1, ATP-induced calcium, Fluo-8 fluorescence; inhibition, % at 5.6 µM; AID 463079;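 active = inhibition above that plate's mean sample inhibition plus 3 SD, cut at about 26% in these data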;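 note: 0% = ATP-challenged DMSO wells and 100% = DMSO wells without ATP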
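Assay system – parental CHO cells · Reagent – ATP stimulus · Detection – intracellular calcium via Fluo-8 no-wash fluorescent dye · Evaluation – percent inhibition of ATP-evoked calcium rise, normalized to controls · Controls – ATP wells versus no-ATP DMSO wells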
OX1R antag-1: blocks the human orexin 1 receptor; AID 485270; O43613; inhibition, % at 6.6 µM; hit rate 1.8% among 330,000; OX1R-expressing cells, FRET antagonist read-out; in the data active = inhibition mostly above about 38%, no sharp cut-off; inactive = mostly below about 40%;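 note: 0% = agonist challenge alone and 100% = reference antagonist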
Target sequence (O43613 whole entry, looked up): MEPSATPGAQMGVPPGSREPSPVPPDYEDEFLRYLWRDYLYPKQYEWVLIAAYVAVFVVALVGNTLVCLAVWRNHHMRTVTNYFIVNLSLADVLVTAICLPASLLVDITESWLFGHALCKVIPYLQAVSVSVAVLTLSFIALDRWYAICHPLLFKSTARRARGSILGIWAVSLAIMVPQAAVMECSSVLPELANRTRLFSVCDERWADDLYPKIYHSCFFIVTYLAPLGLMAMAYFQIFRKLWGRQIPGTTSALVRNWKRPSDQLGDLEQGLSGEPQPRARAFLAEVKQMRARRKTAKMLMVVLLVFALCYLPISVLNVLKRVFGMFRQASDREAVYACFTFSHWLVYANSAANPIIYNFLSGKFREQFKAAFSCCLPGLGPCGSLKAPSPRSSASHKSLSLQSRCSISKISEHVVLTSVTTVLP
OX1R antag-2: blocks the human orexin 1 receptor. O43613. CHO/OX1R cells, Fluo-8 calcium fluorescence, orexin A. inhibition, % at 5 µM. hit rate 0.43% among 330,000. AID 434989;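 active = inhibition above its plate's threshold, mean inhibition of all tested compounds on the plate plus 3 SD, cut at about 37% in these data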;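 note: 0% = orexin A challenge wells and 100% = SB-334867-A antagonist wells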
TAAR1 ag: agonists of human TAAR1; Q96RJ0; CHO RD-HGA16 TAAR1, Fluo-8 calcium fluorescence; vehicle wells 0%, saturating PEA agonist 100%; activation, % at 3 µM; hit rate 0.99% among 360,000; AID 624467;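 active = activation above the mean activation of all test compounds in the run plus 3 SD, cut at about 38% in these data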
Target sequence (Q96RJ0 whole entry, looked up): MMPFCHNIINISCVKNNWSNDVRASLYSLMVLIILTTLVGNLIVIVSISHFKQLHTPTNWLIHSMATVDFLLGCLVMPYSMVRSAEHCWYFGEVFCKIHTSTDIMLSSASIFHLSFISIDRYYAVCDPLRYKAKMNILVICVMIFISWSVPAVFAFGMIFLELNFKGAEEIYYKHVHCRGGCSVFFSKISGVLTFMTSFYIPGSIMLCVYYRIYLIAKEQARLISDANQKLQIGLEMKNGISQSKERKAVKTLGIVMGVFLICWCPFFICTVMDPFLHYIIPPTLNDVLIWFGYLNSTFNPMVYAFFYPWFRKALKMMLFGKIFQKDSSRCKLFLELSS
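test system = CHO RD-HGA16 cells carrying human TAAR1 plus Gα16 | schedule = 17-24 h seeding, 75 min 37 °C dye, 30 min RT | compound dosing = 3 µM single concentration | control set = DMSO and PEA EC100 | replicates = n 1 | signal = Fluo-8 fluorescence, 5 s baseline then 140 s kinetic read | measure = percent activation vs PEA EC100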
TAAR1 antag: antagonists of human TAAR1. hit rate 1.5% among 360,000. CHO RD-HGA16 TAAR1, Fluo-8 calcium fluorescence, antagonist. Q96RJ0. inhibition, % at 3 µM;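 active = inhibition above a per-plate cutoff, the mean inhibition of test compounds on that plate plus 3 SD, cut at about 49% in these data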;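 note: 0% = DMSO plus EC80 beta-PEA response and 100% = DMSO alone without agonist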
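Test system: CHO RD-HGA16 cells bearing hTAAR1 | Reagent: β-PEA, EC80 | Compound dosing: 3 µM, single point | Schedule: Dye loading 75 min at 37 °C, then 30 min room temperature | Signal: Calcium fluorescence with Fluo-8 | Evaluation: Percent inhibition of PEA-evoked calcium signal, max/basal emission ratio | Control set: DMSO-only wells and EC80 β-PEA-stimulated wells | Repeats: Singlicate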
NTR1 agonist: activates human neurotensin receptor 1; hit rate 0.17% among 330,000; AID 493036; activation, % at 20 µM; NTR1-U2OS beta-arrestin-GFP spot imaging, agonist mode;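 active = activation at or above 40% of the spot to cytoplasm intensity ratio, with at least 20 cells analyzed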;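 note: 0% = DMSO without peptide and 100% = 100 nM NTR1 peptide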
OX1R HTRF confirm: confirmation of human orexin 1 receptor antagonists, HTRF format; shares compounds with OX1R antag-1; hit rate 49% among 1,800; inhibition, % at 6.6 µM; OX1R-expressing cells, HTRF antagonist assay; in the data active = inhibition above about 55%;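 note: CHO cells expressing OX1R stimulated with orexin A at about EC80; 0% = agonist challenge alone and 100% = reference antagonist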
CHO-K1 HTRF cnt: counter-screen: parental CHO-K1 HTRF response; shares compounds with OX1R antag-1; hit rate 48% among 1,800; inhibition, % at 6.6 µM; parental CHO-K1 cells, HTRF counterscreen; in the data active = inhibition above about 17%;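 note: 0% = agonist challenge with vehicle and 100% = vehicle alone without agonist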
The depositor's hits bear a star; nt = no result shown. Rows were chosen to be rich in hits. Some 4% of all compounds tested hit in one or more screens of this group.

SMILES | CHO parental Ca | OX1R antag-1 | OX1R antag-2 | TAAR1 ag | TAAR1 antag | NTR1 agonist | OX1R HTRF confirm | CHO-K1 HTRF cnt
CCN=C1SC(CC(=O)Nc2ccc(N3CCOCC3)cc2)C(=O)N1CC (stereo not drawn) | -2 | 16 | -6 | 11 | 48 | 0 | nt | nt
CC1CCc2nc(NC(=O)CSc3nc4ccccc4o3)sc2C1 (stereo not drawn) | 4 | 89* | -27 | 3 | 28 | 12 | 31 | 10
O=C(c1cc(-c2ccc(Cl)cc2)nc2ccccc12)N1CCC1 | -11 | 13 | -19 | 2 | 20 | 3 | nt | nt
CC(C)(C)c1ccc(S(=O)(=O)/N=C2\C=C(NS(=O)(=O)c3ccccc3)C(=O)c3ccccc32)cc1 | -34 | 88* | -18 | -3 | -10 | 4 | 47 | 4
CN1CCN(C2=C(NS(=O)(=O)c3cccs3)C(=O)c3ccccc3C2=O)CC1 | -4 | 132* | -11 | 0 | -14 | -1 | 62* | 99*
COC(=O)C1=C(C)N(C)C(=O)NC1c1cc2c(cc1[N+](=O)[O-])OCO2 (stereo not drawn) | -12 | 91* | -5 | -1 | 11 | -1 | 33 | 25*
O=C1CN(C(=O)COC(=O)c2ccccc2Br)c2ccccc2N1 | 0 | 4 | 18 | -1 | 9 | -2 | nt | nt
CC(C)C[C@@H](NC(=O)OC(C)(C)C)C(=O)N1O[C@]23C=C[C@]14C[C@@H](O)CC[C@]4(C)C2CC[C@]1(C)[C@@H]([C@H](C)/C=C/[C@H](C)C(C)C)CC[C@H]13 (stereo partly drawn) | nt | nt | nt | 0 | -15 | nt | nt | nt
COc1cc(C(=O)NNC(=S)NC(=O)c2ccc(F)cc2)cc(OC)c1OC | -2 | 3 | -20 | 37 | -8 | 2 | nt | nt
O=[N+]([O-])c1cccc(-c2nc(-c3ccncc3)no2)c1 | 0 | 113* | 5 | 11 | -9 | -1 | 36 | 42*
CCCCCCC12Cc3cc(OC)c(OC)cc3C(O1)C1=C(O2)C(C)(C)CCC1=O (stereo not drawn) | nt | nt | nt | -2 | -10 | nt | nt | nt
O=C1NC(=O)c2cc(Oc3ccc([N+](=O)[O-])cc3)ccc21 | 7 | 8 | -2 | -2 | -14 | -1 | nt | nt
CCN(CC)c1ccc(NC(=O)c2cc3ccccc3o2)c(C)c1 | -1 | 80* | 2 | 26 | 23 | 4 | 59* | 9
Nc1ccn([C@@H]2O[C@H](C(=O)N[C@H](Cc3ccccc3)C(=O)N3CCN(CC(=O)N4CCCC4)CC3)[C@@H](O)[C@H]2O)c(=O)n1 | nt | nt | nt | 3 | -14 | nt | nt | nt
CCCn1c(SCC(=O)Nc2nnc(-c3ccccc3)s2)nnc1-c1ccccn1 | -37 | 78* | 10 | 3 | 13 | 1 | 65* | 11
CC(=O)Nc1ccc2c(c1)nc(CCN1CCN(c3ccccn3)CC1)n2C | nt | nt | nt | 0 | -9 | 1 | nt | nt
CCOC(=O)N/N=C(/C)c1ccc([N+](=O)[O-])o1 | -1 | 93* | 8 | 9 | -6 | 7 | 52 | 77*
Cc1cc(C(=O)NC2CCCc3c2cnn3-c2cccc(C)c2C)no1 (stereo not drawn) | 7 | 23 | -5 | 1 | 14 | 2 | nt | nt
O=C(Nc1cccc(-c2nc3ccccc3s2)c1)c1cccs1 | -17 | 81* | 7 | 3 | 0 | 4 | 78* | 6
O=C(COC(=O)c1cc(-c2ccncc2)nc2ccccc12)Nc1ccc2c(c1)OCO2 | 1 | 152* | -1 | nt | nt | -1 | 35 | 24*
COC(=O)c1cc(C(=O)OCC(=O)N(C)C2CCS(=O)(=O)C2)cc([N+](=O)[O-])c1 (stereo not drawn) | -12 | 120* | -8 | 1 | -11 | -2 | 88* | 70*
O=c1c2c(-c3ccc([N+](=O)[O-])cc3)csc2nc2n1CCC2 | -30 | 95* | -3 | 0 | -4 | 0 | 40 | 48*
O=C1C(NS(=O)(=O)c2cccs2)=C(N2CCOCC2)C(=O)c2ccccc21 | 0 | 86* | 6 | 0 | -7 | -2 | 95* | 63*
CCN(CCCNC(=O)C1CCN(S(=O)(=O)c2cccc3nonc23)CC1)Cc1ccccc1 | -12 | 92* | -16 | 13 | -2 | -1 | 29 | 44*
O=C(COC(=O)C1CCN(c2ccc(C(F)(F)F)cn2)CC1)Nc1ncc(Cl)cc1Cl | -7 | 5 | -10 | 7 | 7 | 2 | nt | nt
SMILES | CHO parental Ca | OX1R antag-1 | OX1R antag-2 | TAAR1 ag | TAAR1 antag | NTR1 agonist | OX1R HTRF confirm | CHO-K1 HTRF cnt
O=C(c1cc([N+](=O)[O-])cc([N+](=O)[O-])c1)N1CCOCC1 | 3 | 111* | -2 | 4 | 15 | 1 | 51 | 78*
O=C(CSCc1ccc(Br)cc1)NCc1ccccn1 | -7 | 18 | -17 | -1 | -5 | -1 | nt | nt
C#CCNC(=O)c1cc2cccnc2nc1N | nt | nt | nt | 0 | 1 | nt | nt | nt
Cc1c(C#N)c(O)n(CCO)c(=O)c1N=Nc1ccc(S(N)(=O)=O)cc1 | -9 | 161* | -24 | 1 | -11 | 1 | 64* | 83*
O=C(O)c1cn(-c2ccccc2)nc1-c1ccc(F)cc1 | -3 | 11 | -4 | 3 | 5 | 1 | nt | nt
O=C(c1ccc([N+](=O)[O-])cc1[N+](=O)[O-])n1cnc2ccccc21 | -20 | 108* | -5 | 16 | 52* | 2 | 44 | 68*
Cc1nc(NC(=O)c2ccccc2)sc1-c1csc(N)n1 | -17 | 96* | 30 | 19 | 10 | -2 | 92* | 15
NS(=O)(=O)c1ccc(CCNc2ncnc3sccc23)cc1 | 22 | 10 | 9 | 2 | 20 | 1 | nt | nt
Cc1ccc(S(=O)(=O)N2CCC(C(=O)OC(C)C(=O)N(C)c3ccccc3)CC2)cc1C (stereo not drawn) | -10 | -3 | -13 | 4 | -6 | 1 | nt | nt
CC1=C(c2ccccc2)C(=O)C(C)(C)CC1=O | nt | nt | nt | 6 | -13 | nt | nt | nt
Cc1ccc(NC(=O)CN2C(=O)NC3(CCCc4ccccc43)C2=O)c(C)c1 (stereo not drawn) | nt | nt | nt | 4 | -8 | -2 | nt | nt
CSc1nc2ccc(NC(=O)c3cc4ccccc4o3)cc2s1 | -14 | 84* | 9 | 0 | 0 | 5 | 91* | 13
CCC(c1nnnn1-c1ccc2c(c1)OCCO2)N1CCc2ccccc2C1 (stereo not drawn) | nt | nt | nt | -1 | -2 | nt | nt | nt
COc1ccc(-c2oc3c(c2C#CC(C)(C)O)C(OCCO)CC3)cc1 (stereo not drawn) | nt | nt | nt | 1 | -19 | nt | nt | nt
CCn1c(=O)c(C(C)=O)nc2ccccc21 | -17 | 100* | -9 | 2 | -10 | -1 | 31 | 5
COc1ccc(S(=O)(=O)N2CCOC2CNC(=O)C(=O)NCCCN2CCOCC2)cc1C (stereo not drawn) | -12 | 5 | -4 | 4 | -7 | 1 | nt | nt
CCOC(=O)c1c(C)oc2ccc(O)c(CN(C)C)c12 | -12 | 9 | -16 | 7 | 4 | 0 | nt | nt
NC(=O)c1ccc(Nc2ccc([N+](=O)[O-])cc2[N+](=O)[O-])cc1 | -9 | 107* | -4 | 2 | -10 | 3 | 42 | 54*
N#CCCN(C(=O)COC(=O)c1ccc2ccccc2n1)c1ccccc1 | -9 | 7 | -11 | 13 | 2 | -2 | nt | nt

High-throughput results as filed in PubChem.
